Experimental data reported in ChEMBL document CHEMBL1142561, “Prenylflavonoids and phloroglucinol derivatives from hops (Humulus lupulus)” (J Nat Prod, 2005).

Legend:
RAW264.7 [1] = experiment: Inhibition of LPS/IFN-gamma-induced NO production in mouse RAW264.7 cells after 16 hrs; format: functional, cell-based; settings: RAW264.7, 16 h
Summary of the method: (§1)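 RAW 264.7 macrophages in RPMI 1640 with 10% FBS, 2 mM L-glutamine, penicillin/streptomycin, seeded at 5 × 10⁵ cells/mL. After 1 h, stimulated with LPS (100 ng/mL) plus IFN-γ (100 units/mL) and samples in DMSO (0.2% final) for 16 h at 37 °C. Supernatant nitrite measured by Griess assay at 570 nm against NaNO₂ standards. Inhibition rate taken relative to LPS/IFN-only wells.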

[2] = Cytotoxicity against mouse RAW264.7 cells assessed as cell viability at 2 uM after 16 hrs by MTT assay; format: cell-based; settings: read-out: Activity
Summary of the method: (§2)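 RAW 264.7 cells grown in RPMI 1640 with 10% FBS, 2 mM L-glutamine, penicillin/streptomycin. Seeded at 5 × 10⁵ cells/mL in 96-well plates and co-treated with LPS (100 ng/mL), IFN-γ (100 units/mL) and samples in DMSO (0.2% final) for 16 h at 37 °C. MTT (200 μg/mL) added for a further 4 h. Formazan dissolved in DMSO, A540 read, compared with nontreated cells.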

RAW264.7 [3] = experiment: Inhibition of LPS/IFN-gamma-induced NO production in mouse RAW264.7 cells at non cytotoxic concentration after 16 hrs; format: functional; summary of the method: as §1
RAW264.7 [4] = experiment: Cytotoxicity against mouse RAW264.7 cells after 16 hrs by MTT assay; format: cell-based; settings: raw264.7, 16 h; summary of the method: as §2
[5] = Cytotoxicity against mouse RAW264.7 cells assessed as cell viability at <10 uM after 16 hrs by MTT assay; format: cell-based; settings: read-out: Activity; summary of the method: as §2
RAW264.7 [6] = experiment: Cytotoxicity against mouse RAW264.7 cells assessed as cell viability at 20 uM after 16 hrs by MTT assay; format: cell-based; settings: raw264.7, 16 h; summary of the method: as §2
[7] = Cytotoxicity against mouse RAW264.7 cells assessed as cell viability at 200 uM after 16 hrs by MTT assay; format: cell-based; settings: read-out: Activity; summary of the method: as §2

Structure (SMILES) | IC50 (RAW264.7 [1]) [µM] | viability at 16 h, 2 µM [2] [%] | inhibition (INH) (RAW264.7 [3]) [%] | Activity (RAW264.7 [4]) | viability at 16 h [5] [%] | Activity (RAW264.7 [6]) | viability at 16 h, 200 µM [7] [%]
COc1cc(O)c(CC=C(C)C)c(O)c1C(=O)CCc1ccc(O)cc1 [DIHYDROXANTHOHUMOL] | 23 |  |  |  | > 95 | Non-toxic | 
CC(C)=CCC1(CC=C(C)C)C(=O)C2=C(OC(C(C)(C)O)C2)C(C(=O)CC(C)C)=C1O (centres undefined) [LUPULONE C] | 63 |  | <40 | Toxic |  |  | 
CC(C)C(=O)c1c(O)ccc2c1OC(C(C)(C)O)C2 (centres undefined) [LUPULONE F] | > 100 |  |  |  |  |  | 
CC(C)=CCC1(CC=C(C)C)C(=O)C(O)=C(O)C1=O [HULUPINIC ACID] | > 100 |  |  |  |  |  | > 95
CC(C)=CCC1=C2OC(C)(C)C=CC2(CC=C(C)C)C(=O)C(C(=O)CC(C)C)=C1O (centres undefined) [LUPULONE A] | 20 |  | <40 | Toxic |  |  | 

The next molecules have a lower IC50 (RAW264.7 [1]) than those just listed; values first:

IC50 (RAW264.7 [1]) [µM] | Structure (SMILES) | viability at 16 h, 2 µM [2] [%] | inhibition (INH) (RAW264.7 [3]) [%] | Activity (RAW264.7 [4]) | viability at 16 h [5] [%] | Activity (RAW264.7 [6]) | viability at 16 h, 200 µM [7] [%]
15 | CC(C)=CCC1=C2OC(C(C)(C)O)CC2(CC=C(C)C)C(=O)C(C(=O)C(C)C)=C1O (centres undefined) [LUPULONE E] | < 95 | <40 | Toxic |  |  | 
9.4 | C=C(C)C(O)Cc1c(O)cc(OC)c(C(=O)/C=C/c2ccc(O)cc2)c1O (centres undefined) [XANTHOHUMOL D] |  |  |  | > 95 |  | 
6.5 | COc1cc(O)c(CC(O)C(C)(C)OC)c(O)c1C(=O)/C=C/c1ccc(O)cc1 (racemic) |  |  |  | > 95 |  | 
8.3 | COc1cc(O)c(CC=C(C)C)c(O)c1C(=O)/C=C/c1ccc(O)cc1 [XANTHOHUMOL] |  |  |  | > 95 |  | 
11 | CC(C)=CCC1=C2OC(C(C)(C)O)CC2(CC=C(C)C)C(=O)C(C(=O)CC(C)C)=C1O (centres undefined) [LUPULONE D] | < 95 | <40 | Toxic |  |  | 
14 | CC(C)=CCC1=C2OC(C)(C)C=CC2(CC=C(C)C)C(=O)C(C(=O)C(C)C)=C1O (centres undefined) [LUPULONE B] |  | <40 | Toxic |  |  | 
5.6 | COc1cc2c(c(O)c1C(=O)/C=C/c1ccc(O)cc1)CC(O)C(C)(C)O2 (centres undefined) [XANTHOHUMOL B] |  |  |  | > 95 |  | 
17 | CC(C)=CCC1=C(O)C(C(=O)CC(C)C)=C(O)C(CC=C(C)C)(CC=C(C)C)C1=O [LUPULONE] |  | <40 | Toxic |  |  | 
